# Results: ChEMBL document CHEMBL1765016, “Indolylarylsulfones as HIV-1 non-nucleoside reverse transcriptase inhibitors: new cyclic substituents at indole-2-carboxamide” (J Med Chem, 2011)
# Experiments:
# [1] = target: Human immunodeficiency virus type 1 reverse transcriptase (Human immunodeficiency virus 1, UniProt Q72547); test: Inhibition of HIV1 wild type reverse transcriptase expressed in Escherichia coli assessed as incorporation of [3H]dTTP into poly(rA)/oligo(dT) by scintillation counting
# Procedure, shortened: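 Template was poly(rA)/oligo(dT) 10:1 (0.3 μM 3′-OH ends) with 10 μM [³H]dTTP, at 37 °C. TCA-precipitable counts were taken on GF/C filters. IC₅₀ is 50% inhibition of RT activity.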
# [2] = system: Human immunodeficiency virus 2; test: Antiviral activity against HIV2 isolate ROD infected in human CEM cells assessed as inhibition of virus-induced cytopathicity after 4 days by microscopic analysis; format: functional, organism-based; conditions: Human immunodeficiency virus 2, ISOLATE ROD, CCRF-CEM, 96 h
# Procedure, shortened: (§1)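 CEM cells (~3 × 10⁵ cells/mL) infected with ~100 CCID₅₀ virus per mL, seeded into wells with compound dilutions. Syncytia (giant cell) formation scored microscopically after 4 days at 37 °C. EC₅₀ is the concentration protecting cells by 50%. Values are means of two experiments in triplicate.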
# [3] = target: Human immunodeficiency virus type 1 reverse transcriptase (Human immunodeficiency virus 1, UniProt Q72547, K103N); test: Inhibition of HIV1 reverse transcriptase K103N mutant expressed in Escherichia coli assessed as incorporation of [3H]dTTP into poly(rA)/oligo(dT) by scintillation counting
# Procedure, shortened: (§2)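 The RT was recombinant p66(His)/p51 heterodimer, mutant form, expressed in E. coli. TCA-precipitable radioactivity on GF/C filters was read by scintillation. IC50 is the concentration giving 50% inhibition.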
# [4] = target: Human immunodeficiency virus type 1 reverse transcriptase (Human immunodeficiency virus 1, UniProt Q72547, L100I); test: Inhibition of HIV1 reverse transcriptase L100I mutant expressed in Escherichia coli assessed as incorporation of [3H]dTTP into poly(rA)/oligo(dT) by scintillation counting; procedure, shortened: as §2
# [5] = Cytotoxicity against human CEM cells by coulter counter analysis; format: cell-based; conditions: CEM (CCRF-CEM) cells
# Procedure, shortened: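 Mock-infected CEM cultures with compound, cell number counted by Coulter counter as percent of untreated control. CC₅₀ (50% reduction in proliferation) was read from plots against concentration. Values are means of two experiments in triplicate.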
# [6] = Selectivity index, CC50 for human CEM cells to IC50 for HIV1 3B; format: functional, CCRF-CEM
# Procedure, shortened: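 Ratio of CC₅₀ (Coulter count, mock-infected CEM) to EC₅₀ (CEM, HIV-1 IIIB, microscopic syncytia scoring at day 4).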
# [7] = system: Human immunodeficiency virus 1; test: Antiviral activity against wild type HIV1 3B infected in human CEM cells assessed as inhibition of virus-induced cytopathicity after 4 days by microscopic analysis; format: functional, organism-based; conditions: Human immunodeficiency virus 1, 3B, CCRF-CEM, 96 h; procedure, shortened: as §1
# [8] = target: Human immunodeficiency virus type 1 reverse transcriptase (Human immunodeficiency virus 1, UniProt Q72547, Y181I); test: Inhibition of HIV1 reverse transcriptase Y181I mutant expressed in Escherichia coli assessed as incorporation of [3H]dTTP into poly(rA)/oligo(dT) by scintillation counting; procedure, shortened: as §2
Structure (SMILES),IC50 [1],EC50 [2],IC50 [3],IC50 [4],CC50 [5],Selectivity Index [6],EC50 [7],IC50 [8]
Cc1cc(C)cc(S(=O)(=O)c2c(C(=O)NCCN3CCCC3)[nH]c3ccc(Br)cc23)c1,0.065 µM,> 2 µM,0.697 µM,0.315 µM,5.6 µM,351,0.016 µM,> 40 µM
Cc1cc(C)cc(S(=O)(=O)c2c(C(=O)NCN3CCOCC3)[nH]c3ccc(Cl)c(F)c23)c1,0.08 µM,> 10 µM,1.17 µM,0.241 µM,38 µM,15200,0.0025 µM,10.2 µM
Cc1cc(C)cc(S(=O)(=O)c2c(C(=O)NCCn3cccc3)[nH]c3ccc([N+](=O)[O-])cc23)c1,0.034 µM,> 50 µM,0.272 µM,0.023 µM,226 µM,32754,0.0069 µM,> 40 µM
Cc1cc(C)cc(S(=O)(=O)c2c(C(=O)NCN3CCOCC3)[nH]c3ccc(Br)cc23)c1,0.168 µM,> 10 µM,0.863 µM,0.1 µM,35 µM,10294,0.0034 µM,4.3 µM
Cc1cc(C)cc(S(=O)(=O)c2c(C(=O)NCCOc3ccccc3)[nH]c3ccc(Cl)c(F)c23)c1,0.066 µM,> 2 µM,18.5 µM,0.068 µM,11 µM,549,0.019 µM,> 40 µM
Cc1cc(C)cc(S(=O)(=O)c2c(C(=O)NCCc3ccccc3)[nH]c3ccc([N+](=O)[O-])cc23)c1,0.06 µM,> 50 µM,> 40 µM,0.04 µM,> 500 µM,>72529,0.0068 µM,> 40 µM
Cc1cc(C)cc(S(=O)(=O)c2c(C(=O)NCCN3CCCC3)[nH]c3ccc(Cl)c(F)c23)c1,0.158 µM,> 2 µM,2.41 µM,1.55 µM,6.4 µM,229,0.028 µM,> 40 µM
Cc1cc(C)cc(S(=O)(=O)c2c(C(=O)NCCN3CCOCC3)[nH]c3ccc(Cl)cc23)c1,0.099 µM,> 2 µM,6.68 µM,0.225 µM,50 µM,5682,0.0088 µM,> 40 µM
Cc1cc(C)cc(S(=O)(=O)c2c(C(=O)NCCc3ccccc3)[nH]c3ccc(Br)cc23)c1,0.128 µM,> 2 µM,1.68 µM,0.023 µM,409 µM,29214,0.014 µM,> 40 µM
Cc1cc(C)cc(S(=O)(=O)c2c(C(=O)NCN3CCCCC3)[nH]c3ccc(Br)cc23)c1,0.03 µM,> 2 µM,0.125 µM,0.019 µM,10 µM,2703,0.0037 µM,0.497 µM
Cc1cc(C)cc(S(=O)(=O)c2c(C(=O)NCCn3cccc3)[nH]c3ccc(Br)cc23)c1,–,> 10 µM,–,–,146 µM,22813,0.0064 µM,–
Cc1cc(C)cc(S(=O)(=O)c2c(C(=O)NCN3CCCC3)[nH]c3ccc(Br)cc23)c1,0.008 µM,> 2 µM,0.067 µM,0.014 µM,9.6 µM,7385,0.0013 µM,0.418 µM
Cc1cc(C)cc(S(=O)(=O)c2c(C(=O)NCCN3CCOCC3)[nH]c3ccc(Cl)c(F)c23)c1,0.711 µM,> 10 µM,6.37 µM,0.747 µM,11 µM,846,0.013 µM,> 40 µM
O=C1Nc2ccc(Cl)cc2[C@@](C#CC2CC2)(C(F)(F)F)O1 [EFAVIRENZ],–,> 10 µM,–,–,> 10000 µM,>6667,0.0015 µM,–
Cc1cc(C)cc(S(=O)(=O)c2c(C(=O)NCCc3ccccc3)[nH]c3ccc(Cl)c(F)c23)c1,–,> 10 µM,–,–,17 µM,1214,0.014 µM,–
Cc1cc(C)cc(S(=O)(=O)c2c(C(=O)NCCOc3ccccc3)[nH]c3ccc(Br)cc23)c1,4.72 µM,> 25 µM,> 40 µM,> 40 µM,> 500 µM,>17241,0.029 µM,> 40 µM
Cc1cc(C)cc(S(=O)(=O)c2c(C(=O)NCCN3CCCC3)[nH]c3ccc([N+](=O)[O-])cc23)c1,0.28 µM,> 10 µM,1.35 µM,0.594 µM,21 µM,1313,0.016 µM,> 40 µM
Cc1cc(C)cc(S(=O)(=O)c2c(C(=O)NCN3CCCCC3)[nH]c3ccc(Cl)c(F)c23)c1,–,> 10 µM,–,–,32 µM,8205,0.0039 µM,–
Cc1ccnc2c1NC(=O)c1cccnc1N2C1CC1 [NEVIRAPINE],–,> 10 µM,–,–,> 10000 µM,>520,0.0192 µM,–
Cc1cc(C)cc(S(=O)(=O)c2c(C(=O)NCCOc3ccccc3)[nH]c3ccc([N+](=O)[O-])cc23)c1,0.95 µM,> 2 µM,> 40 µM,> 40 µM,> 500 µM,>17241,0.029 µM,> 40 µM
Cc1cc(C)cc(S(=O)(=O)c2c(C(=O)NCN3CCCC3)[nH]c3ccc(Cl)c(F)c23)c1,–,> 2 µM,–,–,9.3 µM,2385,0.0039 µM,–
Cc1cc(C)cc(S(=O)(=O)c2c(C(=O)NCCN3CCOCC3)[nH]c3ccc(Br)cc23)c1,0.063 µM,> 50 µM,1.36 µM,0.108 µM,409 µM,2406,0.17 µM,> 40 µM
Cc1cc(C)cc(S(=O)(=O)c2c(C(=O)NCN3CCOCC3)[nH]c3ccc([N+](=O)[O-])cc23)c1,0.15 µM,≥ 10 µM,0.864 µM,0.099 µM,46 µM,7931,0.0058 µM,1.6 µM
Cc1cc(C)cc(S(=O)(=O)c2c(C(=O)NCN3CCCC3)[nH]c3ccc([N+](=O)[O-])cc23)c1,0.034 µM,7.8 µM,0.287 µM,0.054 µM,12 µM,4800,0.0025 µM,1.02 µM
Cc1cc(C)cc(S(=O)(=O)c2c(C(=O)NCCn3cccc3)[nH]c3ccc(Cl)c(F)c23)c1,0.018 µM,> 10 µM,0.17 µM,0.03 µM,9.8 µM,1782,0.0055 µM,3.7 µM
Cc1cc(C)cc(S(=O)(=O)c2c(C(=O)NCc3ccccc3)[nH]c3ccc(Cl)c(F)c23)c1,0.04 µM,> 2 µM,0.144 µM,0.04 µM,15 µM,2586,0.0058 µM,> 40 µM
Cc1cc(C)cc(S(=O)(=O)c2c(C(=O)NCCN3CCOCC3)[nH]c3ccc([N+](=O)[O-])cc23)c1,0.055 µM,4.9 µM,> 40 µM,0.421 µM,42 µM,5250,0.008 µM,> 40 µM
Cc1cc(C)cc(S(=O)(=O)c2c(C(=O)NCN3CCCCC3)[nH]c3ccc([N+](=O)[O-])cc23)c1,0.013 µM,7.5 µM,0.307 µM,0.01 µM,12 µM,3871,0.0031 µM,0.999 µM
